Assay [1] addresses T1, Ribonucleoside-diphosphate reductase large subunit (Mus musculus, UniProt P07742).
T1 sequence (P07742 whole entry): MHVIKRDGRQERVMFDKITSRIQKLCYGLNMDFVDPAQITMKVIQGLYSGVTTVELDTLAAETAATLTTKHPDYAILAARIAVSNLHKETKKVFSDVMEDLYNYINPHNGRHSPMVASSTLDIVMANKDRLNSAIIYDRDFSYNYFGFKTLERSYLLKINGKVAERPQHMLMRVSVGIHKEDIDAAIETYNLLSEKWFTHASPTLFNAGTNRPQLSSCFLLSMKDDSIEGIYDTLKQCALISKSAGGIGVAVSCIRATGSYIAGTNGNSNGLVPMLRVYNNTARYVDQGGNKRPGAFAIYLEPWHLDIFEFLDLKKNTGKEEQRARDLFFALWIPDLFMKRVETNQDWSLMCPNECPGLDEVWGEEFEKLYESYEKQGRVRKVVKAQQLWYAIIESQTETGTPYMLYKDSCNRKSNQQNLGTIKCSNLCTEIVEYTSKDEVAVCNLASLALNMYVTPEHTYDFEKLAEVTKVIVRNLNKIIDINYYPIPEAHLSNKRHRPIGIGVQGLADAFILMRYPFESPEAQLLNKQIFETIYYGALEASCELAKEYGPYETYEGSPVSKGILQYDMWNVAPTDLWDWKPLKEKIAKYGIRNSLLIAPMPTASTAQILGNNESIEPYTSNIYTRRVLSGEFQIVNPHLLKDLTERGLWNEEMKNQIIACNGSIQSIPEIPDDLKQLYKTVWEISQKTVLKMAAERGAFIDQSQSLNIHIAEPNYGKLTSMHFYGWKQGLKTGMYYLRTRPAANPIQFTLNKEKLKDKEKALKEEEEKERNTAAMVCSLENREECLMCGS
As to the kind of experiment: Inhibitory activity of compound against mammalian ribonucleotide reductase; Range is 25-29. The gist of the method: (§1)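 Calf thymus R1 (1 μg) with cloned mouse R2 (2 μg) expressed in E. coli from pET-M2. CDP reduction was run at 35 °C with DTT as reductant. [³H]dCDP was separated on aminophenylboronate and counted by scintillation.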

Assay [2] addresses T1, Ribonucleoside-diphosphate reductase large subunit. As to the kind of experiment: Inhibitory activity of compound against mammalian ribonucleotide reductase; Range is 34-35. In short, it runs like this:
as §1

Assay [3] addresses Ribonucleoside-diphosphate reductase RR1 (Homo sapiens) (UniProt P23921+Q7LG56+P31350). As to the kind of experiment: Relative inhibitory potency against mammalian ribonucleotide reductase. The class given is protein-complex assay.
The target in assay [4] is T1, Ribonucleoside-diphosphate reductase large subunit. As to the kind of experiment: Inhibitory activity of compound against mammalian ribonucleotide reductase; Range is 35-40. In short, it runs like this:
as §1

The target is the same in assay [5]. As to the kind of experiment: Inhibitory activity of compound against mammalian ribonucleotide reductase; Range is 29-30. The gist of the method: as §1
For assay [6] the target is unchanged. As to the kind of experiment: Inhibitory activity of compound against mammalian ribonucleotide reductase; Range is 9-15. The gist of the method: as §1
Assay [7] has the same target. In words: Inhibitory activity of compound against mammalian ribonucleotide reductase; Range is 48-58. The gist of the method:
as §1

For assay [8] the target is unchanged. In words: Inhibitory activity of compound against mammalian ribonucleotide reductase; Range is 8-20. The gist of the method: as §1
For assay [9] the target is unchanged. In words: Inhibitory activity of compound against mammalian ribonucleotide reductase; Range is 450-620. In short, it runs like this:
as §1

The target is the same in assay [10]. In words: Inhibitory activity of compound against mammalian ribonucleotide reductase; Range is 364-460. The gist of the method: as §1
Assay [11] has the same target. In words: Inhibitory activity of compound against mammalian ribonucleotide reductase; Range is 286-336. The gist of the method:
as §1

Assay [12] shares this target. As to the kind of experiment: Inhibitory activity of compound against mammalian ribonucleotide reductase; Range is 32-38. In short, it runs like this: as §1
For assay [13] the target is unchanged. In words: Inhibitory activity of compound against mammalian ribonucleotide reductase; Range is 110-230. In short, it runs like this:
as §1

The target is the same in assay [14]. In words: Inhibitory activity of compound against mammalian ribonucleotide reductase; Range is 40-42. The gist of the method:
as §1

pIC50: −log10 of the molar value.

As a reminder, the pIC50 is −log10 of the IC50, conventionally taken in molar units. Higher therefore signals a low IC50. `CC(=O)N[C@@H](Cc1ccccc1)C(=O)N[C@H](C(=O)N[C@@H](CC(C)C)C(=O)N[C@@H](CC(N)=O)C(=O)N[C@@H](C)C(=O)N[C@@H](CC(=O)O)C(=O)N[C@@H](Cc1ccccc1)C(=O)O)[C@@H](C)O` had a pIC50 in assay [1] of 4.60.
Consider `CC(=O)N[C@@H](Cc1ccccc1)C(=O)N[C@H](C(=O)N[C@@H](CC(C)C)C(=O)N[C@@H](CC(=O)O)C(=O)N[C@@H](C)C(=O)N[C@@H](C)C(=O)N[C@@H](Cc1ccccc1)C(=O)O)[C@@H](C)O`, for which the pIC50 in assay [2] is 4.47.
Turning to Ac-FALDADF-OH, the RI in assay [3] stood at 24%. In [4], this compound gave a pIC50 of 4.46.
Regarding `CC(=O)N[C@@H](Cc1ccccc1)C(=O)N[C@H](C(=O)N[C@@H](CC(C)C)C(=O)N[C@@H](CC(=O)O)C(=O)N[C@@H](C)C(=O)N[C@@H](CC(C)C)C(=O)N[C@@H](Cc1ccccc1)C(=O)O)[C@@H](C)O`, the pIC50 in assay [5] is 4.54.
`CC(=O)N[C@@H](CC(N)=O)C(=O)N[C@@H](CO)C(=O)N[C@@H](Cc1ccccc1)C(=O)N[C@H](C(=O)N[C@@H](CC(C)C)C(=O)N[C@@H](CC(=O)O)C(=O)N[C@@H](C)C(=O)N[C@@H](CC(=O)O)C(=O)N[C@@H](Cc1ccccc1)C(=O)O)[C@@H](C)O` showed a pIC50 in [6] of 5.05.
`CC(=O)N[C@@H](Cc1ccccc1)C(=O)N[C@H](C(=O)N[C@@H](Cc1ccccc1)C(=O)N[C@@H](CC(=O)O)C(=O)N[C@@H](C)C(=O)N[C@@H](CC(=O)O)C(=O)N[C@@H](Cc1ccccc1)C(=O)O)[C@@H](C)O`: the pIC50 in assay [7] was 4.32.
For the compound `CC(=O)N[C@@H](CO)C(=O)N[C@@H](Cc1ccccc1)C(=O)N[C@H](C(=O)N[C@@H](CC(C)C)C(=O)N[C@@H](CC(=O)O)C(=O)N[C@@H](C)C(=O)N[C@@H](CC(=O)O)C(=O)N[C@@H](Cc1ccccc1)C(=O)O)[C@@H](C)O`, in [8], the negative-log IC50 (pIC50) was 5.10.
The compound `CC(=O)N[C@@H](Cc1ccccc1)C(=O)N[C@H](C(=O)N[C@@H](CC(C)C)C(=O)N[C@@H](CC(=O)O)C(=O)N[C@@H](C)C(=O)N[C@@H](CCC(=O)O)C(=O)N[C@@H](Cc1ccccc1)C(=O)O)[C@@H](C)O` gave a pIC50 in assay [9] of 3.35.
Compound `CC(=O)N[C@@H](Cc1ccccc1)C(=O)N[C@H](C(=O)N[C@@H](CC(C)C)C(=O)N[C@@H](CC(=O)O)C(=O)N[C@@H](Cc1ccccc1)C(=O)O)[C@@H](C)O` gave a pIC50 in assay [10] of 3.44.
As to `CC(=O)N[C@@H](Cc1ccccc1)C(=O)N[C@H](C(=O)N[C@@H](CC(C)C)C(=O)N[C@@H](C)C(=O)N[C@@H](C)C(=O)N[C@@H](CC(=O)O)C(=O)N[C@@H](Cc1ccccc1)C(=O)O)[C@@H](C)O`, in assay [11], the pIC50 is 3.54.
In assay [12], `CC(=O)N[C@@H](Cc1ccccc1)C(=O)N[C@H](C(=O)N[C@@H](CC(C)C)C(=O)N[C@@H](CC(=O)O)C(=O)N[C@@H](C)C(=O)N[C@@H](CC(N)=O)C(=O)N[C@@H](Cc1ccccc1)C(=O)O)[C@@H](C)O` gave a pIC50 of 4.49.
On to `CC(=O)N[C@@H](Cc1ccccc1)C(=O)N[C@H](C(=O)N[C@@H](CC(C)C)C(=O)N[C@@H](CC(=O)O)C(=O)NCC(=O)N[C@@H](CC(=O)O)C(=O)N[C@@H](Cc1ccccc1)C(=O)O)[C@@H](C)O`, for which the pIC50 in assay [13] was 3.96.
In [3], Ac-FSLDADF-OH showed an RI of 25%. Moreover, in assay [14], the pIC50 is 4.40.

The record behind these values is ChEMBL document CHEMBL1126924, “R2 C-terminal peptide inhibition of mammalian and yeast ribonucleotide reductase” (J Med Chem, 1993).
